1 molecule from ChEMBL document CHEMBL4261600 (Eur J Med Chem, 2018) can be followed below.

The nature of data set [1]: Antiproliferative activity against CHO cells after 72 hrs by Celltiter-Glo assay. The data set is classed as cell-based, Cricetulus griseus. As to conditions: chinese hamster. The gist of the method:
(§1)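 Cells seeded at 3000/well in 96-well plates, exposed to serially diluted compound for 72 h at 37 °C, 5% CO2. Viability read by CellTiter-Glo luminescence and normalized to DMSO control. GI50 derived from curve fit, mean of three independent measurements. Culture media: DMEM/10% FBS for adherent lines; IMDM for MV4-11 and MEC-1/2; RPMI 1640 for suspension lines and CHL.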
(In general: Cellular ATP, detected with luciferase, serves as a proxy for viable cell number.)

For data set [2], the target named is Ephrin type-A receptor 5 (Homo sapiens) (UniProt P54756). The data set can be described thus: Binding affinity to wild-type human partial length EPHA5 (T627 to V930 residues) expressed in bacterial expression system assessed as remaining unbound target protein level at 1000 nM by Kinomescan method relative to control.
For data set [3], the target named is Ribosomal protein S6 kinase alpha-2 (Homo sapiens) (UniProt Q15349). The data set can be described thus: Binding affinity to wild-type human partial length N-terminal RSK3 kinase domain 1 (M1 to Q385 residues) expressed in bacterial expression system assessed as remaining unbound target protein level at 1000 nM by Kinomescan method relative to control.
Data set [4] has as its target Mitogen-activated protein kinase kinase kinase 3 (Homo sapiens) (UniProt Q99759). The data set can be described thus: Binding affinity to wild-type human partial length MAP3K3 (E320 to Y626 residues) expressed in mammalian expression system assessed as remaining unbound target protein level at 1000 nM by Kinomescan method relative to control.
For data set [5], the target named is cGMP-dependent protein kinase 1 (Homo sapiens) (UniProt Q13976). Put plainly: Binding affinity to wild-type human partial length PRKG1 (L339 to F686 residues) expressed in bacterial expression system assessed as remaining unbound target protein level at 1000 nM by Kinomescan method relative to control.
Data set [6] deals with Cyclin-dependent kinase 9 (Homo sapiens, UniProt P50750). The data set can be described thus: Inhibition of CDK9 in human MEC1 cells assessed as decrease in RNA polymerase 2 phosphorylation at Ser 2 residues in CTD domain after 2 hrs by immunoblotting analysis. Type of data set: cell-based. In general terms: Immunoblotting shows a protein as a band on a membrane.
Data set [7] in a line: Cmax in beagle dog at 10 mg/kg, po by LC-MS/MS analysis. Also on record: dose 10 mg/kg, route oral. The data set is classed as ADME, organism-based, Canis lupus familiaris. Particulars: in vivo.
Data set [8] relates to SKM-1. The data set can be described thus: Antiproliferative activity against human SKM1 cells after 72 hrs by Celltiter-Glo assay. Type of data set: functional. Particulars: SKM-1, 72 h. An outline of the steps:
as §1

Data set [9] deals with SRSF protein kinase 2 (Homo sapiens) (UniProt P78362). The data set can be described thus: Binding affinity to wild-type human full length SRPK2 (M1 to S686 residues) expressed in bacterial expression system assessed as remaining unbound target protein level at 1000 nM by Kinomescan method relative to control. The gist of the method: (§2)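 Profiled in a KINOMEscan binding panel with the inhibitor at a single concentration of 1 μM. Binding to each kinase was read out as percent of control, relative to a DMSO control. Strong binders were defined as those with a percent control value below 1.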

The target of data set [10] is Myosin light chain kinase, smooth muscle (Homo sapiens) (UniProt Q15746). Put plainly: Binding affinity to wild-type human full length MYLK (M854 to E1845 residues) expressed in mammalian expression system assessed as remaining unbound target protein level at 1000 nM by Kinomescan method relative to control. The gist of the method:
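KINOMEscan competition binding profile across a panel of 468 kinases and mutants, with the inhibitor tested at a single concentration of 1 μM. Binding is reported as percent of control, meaning signal relative to a DMSO control.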

Data set [11] relates to Canis familiaris. The data set can be described thus: AUC (0 to infinity) in beagle dog at 2 mg/kg, iv by LC-MS/MS analysis. Also on record: dose 2 mg/kg, route intravenous, time infinity. Particulars: in vivo. Type of data set: ADME, organism-based, Canis lupus familiaris. An outline of the steps:
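Non-compartmental PK. Male SD rats 190-210 g, mice and beagle dogs acclimatized one week, fasted 12 h with water, split into iv and po groups (mice 48, rats 6, dogs 6). iv 3/3/2 mg/kg (mice/rats/dogs); po 10/20/10 mg/kg; vehicle DMSO in 5% glucose water. Blood at 2 or 5 to 720 min; plasma protein-precipitated with methanol, caffeine internal standard, LC-MS/MS.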

The subject of data set [12] is Epidermal growth factor receptor (Homo sapiens), P00533 [UNDEFINED MUTATION]. The data set can be described thus: Binding affinity to human partial length EGFR L747-S752del/P753S mutant expressed in bacterial expression system assessed as remaining unbound target protein level at 1000 nM by Kinomescan method relative to control. An outline of the steps:
(§3)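 KINOMEscan competition-binding profiling across the panel of 468 kinases and mutants, with inhibitor tested at 1 μM. Binding is expressed as percent of control, with DMSO as the reference control.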

In data set [13] the target is Mitogen-activated protein kinase 4 (Homo sapiens) (UniProt P31152). The data set can be described thus: Binding affinity to wild-type human partial length ERK4 (M1 to L365 residues) expressed in bacterial expression system assessed as remaining unbound target protein level at 1000 nM by Kinomescan method relative to control. The gist of the method:
(§4)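 KINOMEscan binding panel of 468 kinases/mutants. Inhibitor was tested at a single concentration of 1 μM. Binding is reported as percent of control, defined relative to a DMSO control.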

Data set [14] in a line: Tmax in beagle dog at 2 mg/kg, iv by LC-MS/MS analysis. Type of data set: ADME, organism-based, Canis lupus familiaris. Particulars: in vivo.
The target of data set [15] is Wee1-like protein kinase (Homo sapiens) (UniProt P30291). The data set can be described thus: Binding affinity to wild-type human partial length WEE1 (M291 to K575 residues) expressed in bacterial expression system assessed as remaining unbound target protein level at 1000 nM by Kinomescan method relative to control.
Data set [16] relates to Epidermal growth factor receptor (Homo sapiens), P00533 [T790M]. Put plainly: Binding affinity to human partial length EGFR T790M mutant (R669 to G1022 residues) expressed in mammalian expression system assessed as remaining unbound target protein level at 1000 nM by Kinomescan method relative to control. An outline of the steps: as §3
Data set [17] deals with 3-phosphoinositide-dependent protein kinase 1 (Homo sapiens) (UniProt O15530). Put plainly: Binding affinity to wild-type human full length PDPK1 (M1 to Q556 residues) expressed in bacterial expression system assessed as remaining unbound target protein level at 1000 nM by Kinomescan method relative to control. An outline of the steps: as §2
The target of data set [18] is Tyrosine-protein kinase Fer (Homo sapiens) (UniProt P16591). The data set can be described thus: Binding affinity to wild-type human partial length FER (S542 to T822 residues) expressed in bacterial expression system assessed as remaining unbound target protein level at 1000 nM by Kinomescan method relative to control.
Data set [19] concerns the target Insulin receptor (Homo sapiens) (UniProt P06213). Put plainly: Binding affinity to wild-type human partial length INSR (P997 to E1318 residues) expressed in mammalian expression system assessed as remaining unbound target protein level at 1000 nM by Kinomescan method relative to control. The gist of the method: as §4
In data set [20] the target is Ephrin type-A receptor 6 (Homo sapiens) (UniProt Q9UF33). Put plainly: Binding affinity to wild-type human partial length EPHA6 (Y700 to E1046 residues) expressed in bacterial expression system assessed as remaining unbound target protein level at 1000 nM by Kinomescan method relative to control.
Data set [21] has as its target Tyrosine-protein kinase JAK2 (Homo sapiens) (UniProt O60674). The data set can be described thus: Binding affinity to wild-type human partial length JAK2 JH1 catalytic domain (A829 to G1132 residues) expressed in mammalian expression system assessed as remaining unbound target protein level at 1000 nM by Kinomescan method relative to control.

pEC50: −log10 of the molar value.

Sequence of Cyclin-dependent kinase 9 (P50750 whole entry, the tested form may be a part): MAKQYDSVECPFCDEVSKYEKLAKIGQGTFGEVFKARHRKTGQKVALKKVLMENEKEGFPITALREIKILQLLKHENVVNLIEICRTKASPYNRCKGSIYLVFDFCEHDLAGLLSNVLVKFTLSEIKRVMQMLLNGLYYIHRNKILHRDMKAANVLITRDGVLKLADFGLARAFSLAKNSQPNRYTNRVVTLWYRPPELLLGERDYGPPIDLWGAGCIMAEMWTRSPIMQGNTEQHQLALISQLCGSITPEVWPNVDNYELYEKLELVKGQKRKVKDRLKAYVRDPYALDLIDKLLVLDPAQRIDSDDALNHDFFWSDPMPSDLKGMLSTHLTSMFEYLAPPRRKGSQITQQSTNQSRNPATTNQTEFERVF
Sequence of Tyrosine-protein kinase Fer (Homo sapiens) (P16591 whole entry, looked up, the tested form may be a part): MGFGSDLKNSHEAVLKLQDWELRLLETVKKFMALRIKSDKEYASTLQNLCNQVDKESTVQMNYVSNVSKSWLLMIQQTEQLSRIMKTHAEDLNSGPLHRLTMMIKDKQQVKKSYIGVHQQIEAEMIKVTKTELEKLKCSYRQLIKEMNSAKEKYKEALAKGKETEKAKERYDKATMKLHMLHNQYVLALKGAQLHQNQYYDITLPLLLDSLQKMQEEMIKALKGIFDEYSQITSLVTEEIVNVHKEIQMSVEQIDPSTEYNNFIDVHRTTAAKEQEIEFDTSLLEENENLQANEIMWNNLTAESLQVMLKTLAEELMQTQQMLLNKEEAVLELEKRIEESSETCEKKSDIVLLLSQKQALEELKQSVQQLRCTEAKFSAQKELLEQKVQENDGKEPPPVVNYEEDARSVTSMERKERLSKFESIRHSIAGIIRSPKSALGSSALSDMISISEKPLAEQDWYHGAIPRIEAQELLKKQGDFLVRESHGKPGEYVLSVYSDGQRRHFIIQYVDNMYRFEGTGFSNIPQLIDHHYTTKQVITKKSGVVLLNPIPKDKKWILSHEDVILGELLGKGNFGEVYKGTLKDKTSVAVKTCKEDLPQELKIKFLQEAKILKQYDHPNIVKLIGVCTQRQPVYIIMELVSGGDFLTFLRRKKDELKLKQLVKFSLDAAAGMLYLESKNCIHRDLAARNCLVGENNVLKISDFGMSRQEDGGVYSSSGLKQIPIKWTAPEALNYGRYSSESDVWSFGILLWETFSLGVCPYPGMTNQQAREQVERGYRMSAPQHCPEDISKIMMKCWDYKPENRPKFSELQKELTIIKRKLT
Sequence of cGMP-dependent protein kinase 1 (Homo sapiens) (Q13976 whole entry, the tested form may be a part): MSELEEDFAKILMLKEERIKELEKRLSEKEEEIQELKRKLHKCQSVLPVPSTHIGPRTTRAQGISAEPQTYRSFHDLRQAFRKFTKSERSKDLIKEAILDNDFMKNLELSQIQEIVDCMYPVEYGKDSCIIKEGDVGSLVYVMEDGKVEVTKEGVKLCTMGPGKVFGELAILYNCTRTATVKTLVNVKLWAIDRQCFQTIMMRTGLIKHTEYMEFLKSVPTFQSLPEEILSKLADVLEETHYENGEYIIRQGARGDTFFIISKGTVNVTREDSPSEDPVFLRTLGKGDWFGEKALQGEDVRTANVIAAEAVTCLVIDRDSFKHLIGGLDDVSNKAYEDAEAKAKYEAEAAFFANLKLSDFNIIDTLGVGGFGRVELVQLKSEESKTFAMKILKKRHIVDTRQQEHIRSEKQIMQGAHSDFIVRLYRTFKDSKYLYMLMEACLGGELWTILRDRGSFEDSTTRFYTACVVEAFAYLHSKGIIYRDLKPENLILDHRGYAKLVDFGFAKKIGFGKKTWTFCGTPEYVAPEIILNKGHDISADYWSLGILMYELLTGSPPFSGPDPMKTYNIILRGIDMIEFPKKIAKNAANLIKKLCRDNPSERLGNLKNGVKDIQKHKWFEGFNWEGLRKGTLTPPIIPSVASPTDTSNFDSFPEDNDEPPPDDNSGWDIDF
Sequence of Ribosomal protein S6 kinase alpha-2 (Homo sapiens) (Q15349 whole entry, the tested form may be a part): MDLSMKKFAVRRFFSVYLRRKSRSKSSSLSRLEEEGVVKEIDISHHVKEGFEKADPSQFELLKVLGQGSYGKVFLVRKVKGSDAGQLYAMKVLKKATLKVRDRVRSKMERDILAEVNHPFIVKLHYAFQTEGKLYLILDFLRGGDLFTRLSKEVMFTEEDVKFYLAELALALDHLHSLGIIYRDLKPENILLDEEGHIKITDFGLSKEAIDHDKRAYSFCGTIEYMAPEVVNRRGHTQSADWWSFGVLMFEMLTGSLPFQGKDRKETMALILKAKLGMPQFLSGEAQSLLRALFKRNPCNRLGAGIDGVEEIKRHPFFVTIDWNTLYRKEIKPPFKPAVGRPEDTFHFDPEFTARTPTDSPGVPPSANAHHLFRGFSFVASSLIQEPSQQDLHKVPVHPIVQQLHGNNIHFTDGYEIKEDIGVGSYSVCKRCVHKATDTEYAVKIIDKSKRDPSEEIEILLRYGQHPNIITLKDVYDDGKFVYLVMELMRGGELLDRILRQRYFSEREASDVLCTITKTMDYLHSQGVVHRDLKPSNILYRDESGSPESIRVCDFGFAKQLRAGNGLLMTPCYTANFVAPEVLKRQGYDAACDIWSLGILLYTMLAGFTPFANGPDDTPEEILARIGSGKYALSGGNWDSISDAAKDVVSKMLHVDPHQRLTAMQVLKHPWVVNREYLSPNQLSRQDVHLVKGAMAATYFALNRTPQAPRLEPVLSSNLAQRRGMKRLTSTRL
Sequence of Insulin receptor (Homo sapiens) (P06213 28-758 limits assumed): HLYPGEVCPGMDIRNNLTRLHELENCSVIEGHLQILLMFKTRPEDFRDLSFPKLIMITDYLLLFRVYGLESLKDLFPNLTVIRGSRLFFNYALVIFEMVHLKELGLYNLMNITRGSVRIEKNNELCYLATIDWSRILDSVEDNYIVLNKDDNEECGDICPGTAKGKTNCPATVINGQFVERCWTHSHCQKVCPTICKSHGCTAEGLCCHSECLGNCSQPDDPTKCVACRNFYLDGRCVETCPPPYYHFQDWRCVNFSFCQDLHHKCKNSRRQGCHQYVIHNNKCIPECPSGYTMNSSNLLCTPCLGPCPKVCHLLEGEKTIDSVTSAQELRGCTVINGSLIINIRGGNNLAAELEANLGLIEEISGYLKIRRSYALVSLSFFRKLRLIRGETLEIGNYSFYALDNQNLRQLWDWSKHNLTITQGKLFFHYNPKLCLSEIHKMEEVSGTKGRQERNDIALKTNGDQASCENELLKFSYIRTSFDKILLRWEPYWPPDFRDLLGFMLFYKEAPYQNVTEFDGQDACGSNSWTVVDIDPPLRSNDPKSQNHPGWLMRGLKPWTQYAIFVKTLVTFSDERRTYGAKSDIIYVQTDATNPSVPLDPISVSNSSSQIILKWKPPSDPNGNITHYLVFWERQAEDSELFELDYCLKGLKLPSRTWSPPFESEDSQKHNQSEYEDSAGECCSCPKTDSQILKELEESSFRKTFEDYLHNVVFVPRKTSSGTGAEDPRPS
Sequence of Insulin receptor (Homo sapiens) (P06213 763-1382 limits assumed): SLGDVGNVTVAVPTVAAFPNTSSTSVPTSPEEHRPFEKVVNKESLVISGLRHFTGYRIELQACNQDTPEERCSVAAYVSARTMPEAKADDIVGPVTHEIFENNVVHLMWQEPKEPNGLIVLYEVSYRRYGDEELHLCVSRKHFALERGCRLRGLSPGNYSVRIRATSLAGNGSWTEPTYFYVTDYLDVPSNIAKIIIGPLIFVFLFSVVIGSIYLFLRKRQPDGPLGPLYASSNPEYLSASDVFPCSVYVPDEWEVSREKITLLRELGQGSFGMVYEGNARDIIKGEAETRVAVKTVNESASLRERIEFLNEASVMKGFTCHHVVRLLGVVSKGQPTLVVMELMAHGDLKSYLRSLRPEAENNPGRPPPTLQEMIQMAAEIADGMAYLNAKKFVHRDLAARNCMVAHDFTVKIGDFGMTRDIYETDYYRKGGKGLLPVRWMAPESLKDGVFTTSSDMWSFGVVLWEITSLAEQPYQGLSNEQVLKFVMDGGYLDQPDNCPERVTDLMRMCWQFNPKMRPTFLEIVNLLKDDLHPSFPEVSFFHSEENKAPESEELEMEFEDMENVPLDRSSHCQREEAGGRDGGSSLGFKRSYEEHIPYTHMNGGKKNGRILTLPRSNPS
Sequence of Wee1-like protein kinase (Homo sapiens) (P30291 whole entry, looked up, the tested form may be a part): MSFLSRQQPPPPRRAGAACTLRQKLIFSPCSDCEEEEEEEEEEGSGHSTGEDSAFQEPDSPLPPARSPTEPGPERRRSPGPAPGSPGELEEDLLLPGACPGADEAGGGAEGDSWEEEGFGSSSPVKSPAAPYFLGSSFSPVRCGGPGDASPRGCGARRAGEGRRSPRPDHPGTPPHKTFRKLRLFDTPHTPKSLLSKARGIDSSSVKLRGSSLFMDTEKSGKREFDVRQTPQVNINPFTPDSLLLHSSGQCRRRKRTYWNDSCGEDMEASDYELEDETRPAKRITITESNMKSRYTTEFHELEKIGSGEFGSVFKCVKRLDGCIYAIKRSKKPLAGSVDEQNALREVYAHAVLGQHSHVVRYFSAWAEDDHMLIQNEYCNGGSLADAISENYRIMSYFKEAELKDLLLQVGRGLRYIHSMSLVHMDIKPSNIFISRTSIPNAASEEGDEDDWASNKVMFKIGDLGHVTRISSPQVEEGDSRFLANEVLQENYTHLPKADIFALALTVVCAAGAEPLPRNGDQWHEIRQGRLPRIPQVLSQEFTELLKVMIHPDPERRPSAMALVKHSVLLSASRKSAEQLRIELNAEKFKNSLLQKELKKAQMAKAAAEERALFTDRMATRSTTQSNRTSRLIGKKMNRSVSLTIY

By GI50 is commonly meant the concentration giving 50% growth inhibition. Read a high GI50 as lower sensitivity of the cells. A word on the pEC50: it is the negative decadic logarithm of the EC50, by convention in mol/L. What is called Cmax is the peak of the concentration-time curve. As usually defined, the AUC is concentration integrated over time. Low values mean less exposure, high ones more exposure. As a reminder, the Tmax is the time from dosing to the highest level. Take `COCCN[C@H]1CC[C@H](Nc2cc(-c3csc(NCC4(C#N)CCOCC4)n3)c(Cl)cn2)CC1`: halving of growth in [1] (GI50 at 72 h) required 1.1 µM. Besides, the Activity came to 97% in data set [2]; 90% in [3]; 100% in data set [4]; 100% in data set [5]; 100% in [9]; 71% in data set [10]. In addition, the Activity in data set [12] is 79%; in data set [13], 99%; in [15], 94%; in [16] it was 100%; in data set [17] it was 92%; in data set [18], 88%. The Activity is 94% in data set [19], 100% in data set [20] and 85% in data set [21]. The pEC50 in data set [6] was greater than 7.00. Besides, the inhibition entry in [6] is “Dose-dependent effect”. This molecule also had a maximum concentration (Cmax) in [7] of 0.771 µg/mL. Also, in [8], the GI50 turned out to be 0.012 µM. Moreover, in data set [11], the AUC worked out at 3.12169 µg·h/mL. Besides, the time to peak (Tmax) in data set [14] amounted to 1.2 min.
